Source: ChEMBL document CHEMBL3621107, “Ring fusion strategy for synthesis and lead optimization of sulfur-substituted anthra[1,2-c][1,2,5]thiadiazole-6,11-dione derivatives as promising scaffold of antitumor agents” (Eur J Med Chem, 2015)

Experiments:
[1] = tested on: NCI-H460; experiment: Cytotoxicity against human NCI-H460 cells assessed as cell growth at 10 uM after 48 hrs by SRB assay relative to control; format: functional; conditions: NCI-H460, 48 h, read-out: Activity
Procedure, shortened: (§1)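 First-stage NCI DTP one-dose screen against the 60 human tumour cell line panel. Compounds were tested at a single 10 μM level, and results are given as growth percentage.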

[2] = tested on: Malme-3M; experiment: Cytotoxicity against human MALME-3M cells assessed as cell growth at 10 uM after 48 hrs by SRB assay relative to control; format: functional; conditions: read-out: Activity
Procedure, shortened: (§2)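 First-stage NCI-60 screen by the NCI Developmental Therapeutics Program. Each compound was tested once at a single concentration of 10 μM against the 60-cell-line panel. Growth percentage was reported for each cell line.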

[3] = tested on: SK-MEL-5; experiment: Cytotoxicity against human SK-MEL-5 cells assessed as cell growth at 10 uM after 48 hrs by SRB assay relative to control; format: functional; conditions: SK-MEL-5, 48 h, read-out: Activity; procedure, shortened: as §1
[4] = Cytotoxicity against human EKVX cells assessed as cell growth at 10 uM after 48 hrs by SRB assay relative to control; format: functional; conditions: read-out: Activity; procedure, shortened: as §2
[5] = tested on: LOX IMVI; experiment: Cytotoxicity against human LOXIMVI cells assessed as cell growth at 10 uM after 48 hrs by SRB assay relative to control; format: functional; conditions: read-out: Activity; procedure, shortened: as §2
[6] = Cytotoxicity against human Hs578T cells assessed as cell growth at 10 uM after 48 hrs by SRB assay relative to control; format: functional; conditions: Hs-578T, read-out: Activity; procedure, shortened: as §2
[7] = tested on: HOP-92; experiment: Cytotoxicity against human HOP92 cells assessed as cell growth at 10 uM after 48 hrs by SRB assay relative to control; format: functional; conditions: HOP-92, 48 h, read-out: Activity; procedure, shortened: as §2
[8] = tested on: UACC-62; experiment: Cytotoxicity against human UACC62 cells assessed as cell growth at 10 uM after 48 hrs by SRB assay relative to control; format: functional; conditions: UACC-62, 48 h, read-out: Activity
Procedure, shortened: (§3)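 NCI-60 one-dose screen run by NCI DTP: each cell line exposed to a single 10 µM dose, and percentage growth recorded against untreated growth.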

[9] = tested on: HCT-15; experiment: Cytotoxicity against human HCT15 cells assessed as cell growth at 10 uM after 48 hrs by SRB assay relative to control; format: functional; conditions: HCT-15, 48 h, read-out: Activity; procedure, shortened: as §2
[10] = tested on: PC-3; experiment: Cytotoxicity against human PC3 cells assessed as cell growth at 10 uM after 48 hrs by SRB assay relative to control; format: functional; conditions: PC-3, 48 h, read-out: Activity; procedure, shortened: as §1
[11] = tested on: SK-OV-3; experiment: Cytotoxicity against human SKOV3 cells assessed as cell growth at 10 uM after 48 hrs by SRB assay relative to control; format: functional; conditions: SK-OV-3, 48 h, read-out: Activity; procedure, shortened: as §1
[12] = tested on: T47D; experiment: Cytotoxicity against human T47D cells assessed as cell growth at 10 uM after 48 hrs by SRB assay relative to control; format: functional; conditions: read-out: Activity; procedure, shortened: as §3
[13] = tested on: IGROV-1; experiment: Cytotoxicity against human IGROV1 cells assessed as cell growth at 10 uM after 48 hrs by SRB assay relative to control; format: functional; conditions: IGROV-1, 48 h, read-out: Activity; procedure, shortened: as §2
[14] = tested on: DU-145; experiment: Cytotoxicity against human DU145 cells after 72 hrs by MTT assay; format: functional, cell-based; conditions: DU-145, 72 h
Procedure, shortened: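 DU-145 cells grown in RPMI-1640 with 5% heat-inactivated fetal calf serum at 37 °C, 5% CO2. About 2×10^3 cells per well were seeded and incubated for 24 h. Compounds were dissolved in DMSO freshly and diluted into medium (vehicle 0.1% DMSO), then cells were exposed for 72 h. MTT was added for 3 h at 37 °C and absorbance read at 570 nm.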

[15] = tested on: NCI-H226; experiment: Cytotoxicity against human NCI-H226 cells assessed as cell growth at 10 uM after 48 hrs by SRB assay relative to control; format: functional; conditions: NCI-H226, 48 h, read-out: Activity; procedure, shortened: as §1
[16] = tested on: KM12; experiment: Cytotoxicity against human KM12 cells assessed as cell growth at 10 uM after 48 hrs by SRB assay relative to control; format: functional; conditions: KM12, 48 h, read-out: Activity; procedure, shortened: as §2
[17] = tested on: 786-0; experiment: Cytotoxicity against human 786-0 cells assessed as cell growth at 10 uM after 48 hrs by SRB assay relative to control; format: functional; conditions: 786-0, 48 h, read-out: Activity; procedure, shortened: as §2
[18] = tested on: TK-10; experiment: Cytotoxicity against human TK10 cells assessed as cell growth at 10 uM after 48 hrs by SRB assay relative to control; format: functional; conditions: TK-10, 48 h, read-out: Activity; procedure, shortened: as §3
[19] = tested on: RXF 393; experiment: Cytotoxicity against human RXF393 cells assessed as cell growth at 10 uM after 48 hrs by SRB assay relative to control; format: functional; conditions: RXF 393, 48 h, read-out: Activity; procedure, shortened: as §1
[20] = tested on: A498; experiment: Cytotoxicity against human A498 cells assessed as cell growth at 10 uM after 48 hrs by SRB assay relative to control; format: functional; conditions: A498, 48 h, read-out: Activity; procedure, shortened: as §2
[21] = tested on: SK-MEL-2; experiment: Cytotoxicity against human SK-MEL-2 cells assessed as cell growth at 10 uM after 48 hrs by SRB assay relative to control; format: functional; conditions: SK-MEL-2, 48 h, read-out: Activity; procedure, shortened: as §1
[22] = tested on: MDA-MB-231; experiment: Cytotoxicity against human MDA-MB-231 cells assessed as cell growth at 10 uM after 48 hrs by SRB assay relative to control; format: functional; conditions: MDA-MB-231, 48 h, read-out: Activity; procedure, shortened: as §1
[23] = tested on: NCI-H23; experiment: Cytotoxicity against human NCI-H23 cells assessed as cell growth at 10 uM after 48 hrs by SRB assay relative to control; format: functional; conditions: NCI-H23, 48 h, read-out: Activity; procedure, shortened: as §1
[24] = tested on: HCC 2998; experiment: Cytotoxicity against human HCC2998 cells assessed as cell growth at 10 uM after 48 hrs by SRB assay relative to control; format: functional; conditions: HCC 2998, 48 h, read-out: Activity; procedure, shortened: as §2
[25] = tested on: U-251; experiment: Cytotoxicity against human U251 cells assessed as cell growth at 10 uM after 48 hrs by SRB assay relative to control; format: functional; conditions: U-251, 48 h, read-out: Activity; procedure, shortened: as §3
[26] = tested on: M14; experiment: Cytotoxicity against human M14 cells assessed as cell growth at 10 uM after 48 hrs by SRB assay relative to control; format: functional; conditions: M14, 48 h, read-out: Activity; procedure, shortened: as §2
[27] = tested on: SK-MEL-28; experiment: Cytotoxicity against human SK-MEL-28 cells assessed as cell growth at 10 uM after 48 hrs by SRB assay relative to control; format: functional; conditions: SK-MEL-28, 48 h, read-out: Activity; procedure, shortened: as §1
[28] = tested on: DU-145; experiment: Cytotoxicity against human DU145 cells assessed as cell growth at 10 uM after 48 hrs by SRB assay relative to control; format: functional; conditions: DU-145, 48 h, read-out: Activity; procedure, shortened: as §2
[29] = tested on: BT-549; experiment: Cytotoxicity against human BT549 cells assessed as cell growth at 10 uM after 48 hrs by SRB assay relative to control; format: functional; conditions: BT-549, 48 h, read-out: Activity; procedure, shortened: as §2
[30] = tested on: HT-29; experiment: Cytotoxicity against human HT-29 cells assessed as cell growth at 10 uM after 48 hrs by SRB assay relative to control; format: functional; conditions: HT-29, 48 h, read-out: Activity; procedure, shortened: as §2
[31] = tested on: OVCAR-5; experiment: Cytotoxicity against human OVCAR5 cells assessed as cell growth at 10 uM after 48 hrs by SRB assay relative to control; format: functional; conditions: OVCAR-5, 48 h, read-out: Activity; procedure, shortened: as §1
[32] = tested on: ACHN; experiment: Cytotoxicity against human ACHN cells assessed as cell growth at 10 uM after 48 hrs by SRB assay relative to control; format: functional; conditions: read-out: Activity; procedure, shortened: as §2

Structure (SMILES) | growth at 10 µM [1] [%] | growth at 10 µM [2] [%] | growth at 10 µM [3] [%] | growth at 10 µM [4] [%] | growth at 10 µM [5] [%] | growth at 10 µM [6] [%] | growth at 10 µM [7] [%] | growth at 10 µM [8] [%] | growth at 10 µM [9] [%] | growth at 10 µM [10] [%] | growth at 10 µM [11] [%] | growth at 10 µM [12] [%] | IC50 [14] [µM] | growth at 10 µM [15] [%] | growth at 10 µM [16] [%] | growth at 10 µM [17] [%] | growth at 10 µM [18] [%] | growth at 10 µM [19] [%] | growth at 10 µM [20] [%] | growth at 10 µM [21] [%] | also measured
O=C1c2ccccc2C(=O)c2c1cc(SCc1ccccc1)c1nsnc21 | 92 | 80.8 | 22.5 | 95 | 7.49 | 60 | -14.4 | 43.1 | 54.7 | 38.4 | 80.3 | -46.1 | 6.35 | 101 | 103 | 92.6 | 130 | 68.1 | 88.6 | -3.95 | growth at 10 µM [13]: 43.9%; growth at 10 µM [22]: -13.4%; growth at 10 µM [23]: 55.3%; growth at 10 µM [24]: 115%; growth at 10 µM [25]: 30.5%; growth at 10 µM [26]: 86.5%; growth at 10 µM [27]: 95%; growth at 10 µM [28]: 82.2%; growth at 10 µM [29]: 96.2%
O=C1c2ccccc2C(=O)c2c1cc(Sc1ccccc1)c1nsnc21 | 101 | 106 | 85.7 | 97.8 | 42 | 95.9 | 118 | 86.3 | 93.9 | 87.3 | 106 | 93.2 | > 15 | 102 | 99.5 | 110 | 143 | 114 | 95 | 112 | growth at 10 µM [13]: 84.4%; growth at 10 µM [22]: 66.7%; growth at 10 µM [23]: 79.2%; growth at 10 µM [24]: 111%; growth at 10 µM [25]: 88.8%; growth at 10 µM [26]: 106%; growth at 10 µM [27]: 127%; growth at 10 µM [28]: 103%; growth at 10 µM [29]: 105%
O=C1c2ccccc2C(=O)c2c1cc(Sc1ccc(F)cc1F)c1nsnc21 | 83.6 | 39.5 | 48.5 | 98.1 | -42 | 50.1 | -18.4 | 53.3 | 45.8 | -9.72 | 92.6 | -28.6 | 9.12 | 88.8 | 51.8 | 3.74 | 112 | 36.7 | 50.8 | 51.8 | growth at 10 µM [22]: -9.73%; growth at 10 µM [30]: 102%; growth at 10 µM [31]: 110%; growth at 10 µM [23]: 9.53%; growth at 10 µM [24]: 107%; growth at 10 µM [25]: 34.5%; growth at 10 µM [26]: 53.8%; growth at 10 µM [27]: 79.5%; growth at 10 µM [28]: 41.3%; growth at 10 µM [32]: 34.9%; growth at 10 µM [29]: 66.4%
